Assays:
[1] = Cytotoxicity against human PC3 cells after 48 hrs by WST-8 assay; type: functional, cell-based; details: PC-3, 48 h
[2] = molecular target: T1, Alpha-1A adrenergic receptor (Rattus norvegicus, UniProt P43140); test: Antagonist activity at Sprague-Dawley rat prostatic vas deferens adrenergic alpha-1A receptor after 20 mins; details: read-out: pA2 (converted)
T1 sequence (P43140 whole entry): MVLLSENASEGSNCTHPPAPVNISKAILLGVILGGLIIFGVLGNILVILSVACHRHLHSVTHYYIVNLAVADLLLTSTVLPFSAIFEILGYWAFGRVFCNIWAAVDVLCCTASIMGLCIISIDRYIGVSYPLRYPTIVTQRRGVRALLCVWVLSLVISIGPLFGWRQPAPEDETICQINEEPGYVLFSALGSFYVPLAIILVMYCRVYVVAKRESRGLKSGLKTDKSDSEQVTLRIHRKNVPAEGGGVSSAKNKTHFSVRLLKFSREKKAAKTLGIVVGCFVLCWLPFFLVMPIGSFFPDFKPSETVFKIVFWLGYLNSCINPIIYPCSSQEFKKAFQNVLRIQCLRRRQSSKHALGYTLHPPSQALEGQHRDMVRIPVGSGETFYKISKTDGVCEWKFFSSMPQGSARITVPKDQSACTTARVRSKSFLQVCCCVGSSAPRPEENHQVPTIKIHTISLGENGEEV
Method in brief: (§1)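 Isolated rat tissues (prostatic vas deferens, spleen, thoracic aorta) contracted with cumulative norepinephrine; concentration-response curves recorded in presence of increasing antagonist concentrations, antagonism read as rightward curve shift. Mean ± SEM of five to eight separate experiments.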

[3] = molecular target: T2, Alpha-1D adrenergic receptor (Rattus norvegicus, UniProt P23944); test: Antagonist activity at Sprague-Dawley rat thoracic aorta adrenergic alpha-1D receptor after 20 mins; details: read-out: pA2 (converted); method in brief: as §1
T2 sequence (P23944 whole entry): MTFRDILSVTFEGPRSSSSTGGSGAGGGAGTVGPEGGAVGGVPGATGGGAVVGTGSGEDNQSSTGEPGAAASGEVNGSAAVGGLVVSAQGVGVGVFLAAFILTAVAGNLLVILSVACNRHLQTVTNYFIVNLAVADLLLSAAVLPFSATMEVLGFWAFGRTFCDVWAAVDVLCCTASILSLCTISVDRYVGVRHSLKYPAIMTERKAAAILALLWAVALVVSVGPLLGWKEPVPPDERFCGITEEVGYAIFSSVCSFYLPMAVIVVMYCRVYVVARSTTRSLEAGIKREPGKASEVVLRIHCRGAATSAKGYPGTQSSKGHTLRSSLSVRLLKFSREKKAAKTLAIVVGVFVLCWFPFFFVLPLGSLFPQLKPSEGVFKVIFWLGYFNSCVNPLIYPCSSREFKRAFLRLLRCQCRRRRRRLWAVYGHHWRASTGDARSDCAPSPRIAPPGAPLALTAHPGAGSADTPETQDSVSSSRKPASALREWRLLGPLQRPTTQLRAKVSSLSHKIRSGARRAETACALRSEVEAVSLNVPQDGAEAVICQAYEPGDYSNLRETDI

LNCaP = test: Cytotoxicity against human LNCAP cells after 48 hrs by WST-8 assay; type: functional, cell-based
DU-145 [4] = test: Cytotoxicity against human DU145 cells after 48 hrs by WST-8 assay; type: functional, cell-based; details: DU-145, 48 h
Rattus norvegicus [5] = species: Rattus norvegicus; test: Selectivity ratio for Sprague-Dawley rat prostatic vas deferens adrenergic alpha-1A receptor to Sprague-Dawley rat spleen adrenergic alpha-1B receptor
[6] = molecular target: T3, Alpha-1B adrenergic receptor (Rattus norvegicus, UniProt P15823); test: Antagonist activity at Sprague-Dawley rat spleen adrenergic alpha-1B receptor after 20 mins; details: read-out: pA2 (converted); method in brief: as §1
T3 sequence (P15823 whole entry): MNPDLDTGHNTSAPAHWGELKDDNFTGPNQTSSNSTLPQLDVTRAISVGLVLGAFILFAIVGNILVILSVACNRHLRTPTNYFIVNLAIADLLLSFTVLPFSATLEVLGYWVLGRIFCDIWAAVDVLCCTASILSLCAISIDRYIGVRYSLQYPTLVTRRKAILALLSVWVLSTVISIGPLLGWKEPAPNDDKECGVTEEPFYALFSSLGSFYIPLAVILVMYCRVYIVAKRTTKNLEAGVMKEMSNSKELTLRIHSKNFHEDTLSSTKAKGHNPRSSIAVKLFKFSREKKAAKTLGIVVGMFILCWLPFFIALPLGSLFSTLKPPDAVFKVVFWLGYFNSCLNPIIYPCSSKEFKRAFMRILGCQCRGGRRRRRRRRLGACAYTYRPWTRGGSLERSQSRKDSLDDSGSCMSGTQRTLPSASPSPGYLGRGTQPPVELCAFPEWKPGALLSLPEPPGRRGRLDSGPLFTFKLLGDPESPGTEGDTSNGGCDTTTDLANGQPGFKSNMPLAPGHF

Rattus norvegicus [7] = species: Rattus norvegicus; test: Selectivity ratio for Sprague-Dawley rat thoracic aorta adrenergic alpha-1D receptor to Sprague-Dawley rat prostatic vas deferens adrenergic alpha-1A receptor
Rattus norvegicus [8] = species: Rattus norvegicus; test: Selectivity ratio for Sprague-Dawley rat thoracic aorta adrenergic alpha-1D receptor to Sprague-Dawley rat spleen adrenergic alpha-1B receptor; type: tissue-based
[9] = Cytotoxicity against human PC3 cells; type: functional, cell-based; details: PC-3
DU-145 [10] = test: Cytotoxicity against human DU145 cells; type: functional, cell-based

Row | Compound | IC50 [1] [nM] | Kb [2] [nM] | Kb [3] [nM] | IC50 (LNCaP) [nM] | IC50 (DU-145 [4]) [nM] | Ratio (Rattus norvegicus [5]) | Kb [6] [nM] | Ratio (Rattus norvegicus [7]) | Ratio (Rattus norvegicus [8]) | IC50 [9] [nM] | IC50 (DU-145 [10]) [nM]
1 | COc1ccccc1N1CCN(CCCNC(=O)CCCc2c[nH]c3ccccc23)CC1 | > 100000 | 12.6 | 5.13 | 52300 | > 100000 | 7.6 | 95.5 | 2.5 | 18.6 | – | –
2 | COc1ccccc1N1CCN(CCCNC(=O)CCc2c[nH]c3ccccc23)CC1 | – | 195 | 34.7 | – | – | 1.1 | 219 | 5.6 | 6.3 | – | –
3 | COc1cc2nc(N3CCN(C(=O)C4CCCO4)CC3)nc(N)c2cc1OC (stereo not drawn) [TERAZOSIN] | – | – | 1.48 | – | – | – | 2.57 | – | – | – | –
4 | COc1ccccc1N1CCN(CCCNC(=O)c2cn(C)c3ccccc23)CC1 | – | 52.5 | 5.5 | – | – | 3.2 | 166 | 9.6 | 30.2 | – | –
5 | COc1cc2nc(N3CCN(C(=O)C4COc5ccccc5O4)CC3)nc(N)c2cc1OC (stereo not drawn) [DOXAZOSIN] | > 50000 | – | – | – | – | – | – | – | – | – | –
6 | COc1ccc2[nH]c(C(=O)NCCCN3CCN(c4ccccc4OC)CC3)cc2c1 | – | 77.6 | 58.9 | – | – | 18.6 | 1450 | 1.3 | 24.5 | – | –
7 | COc1ccccc1N1CCN(CC(O)COc2cccc3ccccc23)CC1 (stereo not drawn) [NAFTOPIDIL] | > 50000 | 33.1 | 11.7 | > 50000 | > 50000 | 5.4 | 178 | 2.8 | 15.1 | 33200 | 22200
8 | COc1ccccc1N1CCN(CCCNC(=O)c2cc3cc(O)ccc3[nH]2)CC1 | – | 55 | 26.9 | – | – | 2.8 | 155 | 2 | 5.6 | – | –
9 | COc1ccccc1N1CCN(CCCNC(=O)c2cc3cccc([N+](=O)[O-])c3[nH]2)CC1 | – | 58.9 | 28.2 | – | – | 11 | 646 | 2.1 | 22.9 | – | –
10 | COc1ccccc1N1CCN(CCCNC(=O)c2cc3ccc(Br)cc3[nH]2)CC1 | 31200 | 69.2 | 15.1 | 26700 | 39300 | 3 | 209 | 4.6 | 13.8 | – | –
11 | COc1ccccc1N1CCN(CCCNC(=O)Cc2c[nH]c3ccccc23)CC1 | – | 7.94 | 5.25 | – | – | 64.6 | 513 | 1.5 | 97.7 | – | –
12 | COc1ccccc1N1CCN(CCCNC(=O)c2ccc3[nH]ccc3c2)CC1 | – | 26.3 | 11.7 | – | – | 4.7 | 123 | 2.2 | 10.5 | – | –
13 | COc1ccccc1N1CCN(CCCNC(=O)c2cc3cc(Cl)ccc3[nH]2)CC1 | 36900 | 47.9 | 19.5 | 28400 | 47000 | 5.4 | 257 | 2.5 | 13.2 | – | –

From ChEMBL document CHEMBL3414528, “Novel naftopidil-related derivatives and their biological effects as alpha1-adrenoceptors antagonists and antiproliferative agents” (Eur J Med Chem, 2015)
